Data taken from ChEMBL document CHEMBL5376019, “Design, synthesis and evaluation of 2-phenylpyrimidine derivatives as novel antifungal agents targeting CYP51” (RSC Med Chem, 2024).
Values after ≈ are worked out from the molar mass of the structure shown.

Experiments:
Type in all cases: functional
[1] = test system: Candida albicans; experiment: Antifungal activity against Candida albicans ATCC SC5314 assessed as fungal growth inhibition
Summary of the method: (§1)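 Broth microdilution per NCCLS M27-A3, with fluconazole as positive control. Assay medium was RPMI 1640 buffered with MOPS. Inocula were diluted to 1–5 × 10^3 CFU mL−1 and seeded in 96-well plates. Compounds were dissolved in DMSO and serially diluted in the growth medium. MIC was the read-out.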

[2] = test system: Candida albicans; experiment: Antifungal activity against Candida albicans CPCC400616 assessed as fungal growth inhibition; summary of the method: as §1
[3] = test system: Candida tropicalis; experiment: Antifungal activity against Candida tropicalis CGMCC 2.3739 assessed as fungal growth inhibition; summary of the method: as §1
[4] = test system: Cryptococcus neoformans; experiment: Antifungal activity against Cryptococcus neoformans CGMCC 2.3161 assessed as fungal growth inhibition; summary of the method: as §1
[5] = test system: Candida parapsilosis; experiment: Antifungal activity against Candida parapsilosis GIM 2.190 assessed as fungal growth inhibition; details: Lodderomyces parapsilosis; summary of the method: as §1
[6] = test system: Nakaseomyces glabratus; experiment: Antifungal activity against clinical isolate Candida glabrata assessed as fungal growth inhibition; summary of the method: as §1
[7] = test system: Pichia kudriavzevii; experiment: Antifungal activity against Pichia kudriavzevii GIM 2.1 assessed as fungal growth inhibition; summary of the method: as §1

Row | Compound | MIC [1] [µg/mL] | MIC [2] [µg/mL] | MIC [3] [µg/mL] | MIC [4] [µg/mL] | MIC [5] [µg/mL] | MIC [6] [µg/mL] | MIC [7] [µg/mL]
1 | COc1ccc(-c2ncc(C(=O)NC(Cn3ccnc3)C(=O)c3ccccc3)cn2)cc1 (racemic) | > 64 | > 64 | > 64 | > 64 | > 64 | > 64 | > 64
2 | O=C(NC(Cn1ccnc1)C(=O)c1ccccc1)c1ccc(-c2ccncc2)cc1 (racemic) | 8 (≈ 20.2 µM) | 16 (≈ 40.4 µM) | 8 (≈ 20.2 µM) | > 64 | > 64 | > 64 | 16 (≈ 40.4 µM)
3 | O=C(NC(Cn1ccnc1)C(=O)c1ccccc1)c1cc(-c2ccccc2)on1 (racemic) | 32 (≈ 82.8 µM) | 64 (≈ 166 µM) | > 64 | > 64 | > 64 | > 64 | > 64
4 | CCc1ccc(-c2ncc(C(=O)NC(Cn3ccnc3)C(=O)c3ccccc3)cn2)cc1 (racemic) | > 64 | > 64 | > 64 | > 64 | > 64 | > 64 | > 64
5 | O=C(NC(Cn1ccnc1)C(=O)c1ccccc1)c1ccc(-c2cccnc2)cc1 (racemic) | 8 (≈ 20.2 µM) | 32 (≈ 80.7 µM) | > 64 | > 64 | > 64 | > 64 | > 64
6 | O=C(NC(Cn1ccnc1)C(=O)c1ccccc1)c1cnc(-c2ccc(Cl)cc2)nc1 (racemic) | 8 (≈ 18.5 µM) | 16 (≈ 37 µM) | 4 (≈ 9.26 µM) | > 64 | > 64 | > 64 | > 64
7 | CC(C)c1ccc(-c2ncc(C(=O)NC(Cn3ccnc3)C(=O)c3ccccc3)cn2)cc1 (racemic) | > 64 | > 64 | > 64 | > 64 | > 64 | > 64 | > 64
8 | O=C(NC(Cn1ccnc1)C(=O)c1ccccc1)c1ccc(-c2ccccc2)cn1 (racemic) | > 64 | > 64 | > 64 | > 64 | > 64 | > 64 | > 64
9 | O=C(NC(Cn1ccnc1)C(=O)c1ccccc1)c1cnc(-c2cccc(F)c2)nc1 (racemic) | 2 (≈ 4.81 µM) | 8 (≈ 19.3 µM) | 4 (≈ 9.63 µM) | 32 (≈ 77 µM) | 16 (≈ 38.5 µM) | 32 (≈ 77 µM) | 32 (≈ 77 µM)
10 | Cc1ccc(-c2ncc(C(=O)NC(Cn3ccnc3)C(=O)c3ccccc3)cn2)cc1 (racemic) | > 64 | > 64 | > 64 | > 64 | > 64 | > 64 | > 64
11 | O=C(NC(Cn1ccnc1)C(=O)c1ccccc1)c1cnc(-c2ccccc2)nc1 (racemic) | 4 (≈ 10.1 µM) | 16 (≈ 40.3 µM) | 8 (≈ 20.1 µM) | > 64 | > 64 | 32 (≈ 80.5 µM) | 16 (≈ 40.3 µM)
12 | O=C(NC(Cn1ccnc1)C(=O)c1ccccc1)c1csc(-c2ccccc2)n1 (racemic) | > 64 | > 64 | > 64 | > 64 | > 64 | > 64 | > 64
13 | O=C(NC(Cn1ccnc1)C(=O)c1ccccc1)c1cnc(-c2cccc(C(F)(F)F)c2)nc1 (racemic) | > 64 | > 64 | > 64 | > 64 | > 64 | > 64 | > 64
14 | O=C(NC(Cn1ccnc1)C(=O)c1ccc(Cl)cc1)c1cnc(-c2cccc(F)c2)nc1 (racemic) | 1 (≈ 2.22 µM) | 32 (≈ 71.1 µM) | > 64 | > 64 | > 64 | > 64 | > 64
15 | O=C(NC(Cn1ccnc1)C(=O)c1ccccc1)c1cnc(-c2ccccc2F)nc1 (racemic) | > 64 | > 64 | > 64 | > 64 | > 64 | > 64 | > 64
16 | O=C(NC(Cn1ccnc1)C(=O)c1ccccc1)c1ccc(-c2ncccn2)cc1 (racemic) | > 64 | > 64 | > 64 | > 64 | > 64 | > 64 | > 64
17 | O=C(NC(Cn1ccnc1)C(=O)c1ccccc1)c1cnc(-c2cccc(Cl)c2)nc1 (racemic) | > 64 | > 64 | > 64 | > 64 | > 64 | > 64 | > 64
